Data: the RNAGym collection of RNA variant scans (doi:10.1126/science.aae0568)
This sample holds only a part of the variants without activity.

B1: tRNA (parent)
chain: GUUCCGUUGGCGUAAUGGUAACGCGUCUCCCUCCUAAGGAGAAGACUGCGGGUUCGAGUCCCGUACGGAACG

Variants of: B1
Experiment: yeast fitness relative to wild type (ratio to wild type); higher = fitter; tRNA-Arg(CCU), competitive growth, 37 C, YPD
Method in brief: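 Variants of the tRNA-Arg(CCU) gene, chemically synthesised with a 3% per-site mutation rate at 69 sites, were placed at the native genomic locus in Saccharomyces cerevisiae. The pooled strains were competed in YPD at 37°C for 24 hours in six parallel replicates. Gene amplicons from the start population and from each end population were read by 100-nucleotide paired-end sequencing. Darwinian fitness relative to wild type came from changes in genotype frequencies; genotypes needed ≥ 100 starting reads, and estimates < 0.5 were set to 0.5.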

Variant | yeast fitness
U3G A70C | 0.897
U3C C11A C33U C49A | ≤ 0.5
U3C C27U C46G | 0.789
U3C C61U U64C | 0.72
U3C C11U A36C A65C C66U | ≤ 0.5
U3G C24A G58A | ≤ 0.5
U3C C30G A43C | 0.548
U3C C46A A70C | 1.12
U3C U19G A43U A65G G68A | ≤ 0.5
U3G C11U U19C A20U A42C A65C | ≤ 0.5
U3C G12A G44C | 0.546
U3G C4A A40U C62U G63C | ≤ 0.5
U3G A45G A65G | 0.729
U3G A14G A43U U54A A57C | ≤ 0.5
U3G C29A | 0.533
U3G C11U U19C A20U A42C A65C A69U | 0.537
U3G C29G A45G | 0.594
U3G A15G C24G G50A C55U | 0.613
U3G A42G C62G | ≤ 0.5
U3C G23C | 0.695
U3C U19G A21C U32A A37U | ≤ 0.5
U3C C33U | 0.803
U3C G51A A69C | 0.602
U3G A65U | 0.855

Variant | yeast fitness
U3C G58C | 0.97
U3C U32A | 0.817
U3G C5A G63A | ≤ 0.5
U3C G6C U7G C24G C27A U28A G41A | 0.618
U3G C22A G25C C33U | 0.606
U3C U8G U32A C33G | ≤ 0.5
U3C C55A | 0.687
U3C C55U | 0.687
U3C U19A A65G | 0.796
U3C G9A A21G A40G G56A U64C | ≤ 0.5
U3C C29G C33A | ≤ 0.5
U3C C31U G68C | 0.664
U3C G48C C66U | 0.761
U3C G51C | 0.521
U3C C11U U16C C30G C31G A37U | ≤ 0.5
U3C G58C G67C | 0.701
U3C G10A C46U U47A U54C | ≤ 0.5
U3C G9A G48C | 0.784
U3C C27G C30U G67A | 0.554
U3G C30U A43U G48C G68C | ≤ 0.5
U3C C46A G50A | 0.731
U3G C27G G50C | ≤ 0.5
U3C C27U U35C | 0.626
U3C C34G A57C | 0.715

Variant | yeast fitness
U3G C11G A65U C66U | ≤ 0.5
U3C G25A U59A | 0.642
U3C U8G A20G C24G | ≤ 0.5
U3G C46U U59A | 0.562
U3G C11U G17A U19C A20U A42C A65C A69U | ≤ 0.5
U3C U8G U32A C33G A43U C61U C62U | ≤ 0.5
U3G C11U A21U G44C A57U | ≤ 0.5
U3C C5U U26A G63A | ≤ 0.5
U3G C24U C31U A69U | 0.839
U3G C11U U47A G48C | 0.675
U3C G12A | 0.963
U3C G23C C66U | ≤ 0.5
U3G C5U A70G | ≤ 0.5
U3C C22U C66U | 0.552
U3C U26A C31U | 1.02
U3C G17A C30G C61G | ≤ 0.5
U3C C30U A37G C61A | ≤ 0.5
U3C C11U G12C | ≤ 0.5
U3C C31U A65C | 0.791
U3C C55U C61A | ≤ 0.5
U3C G10A G52A U54C G56A G58A | ≤ 0.5
U3C G67A | 0.871
U3C G25A C29U | 0.681
U3G C24U C31U | 0.793

Variant | yeast fitness
U3C C24U A36C G63A | ≤ 0.5
U3C G6C A14U G25A G38A U47A | ≤ 0.5
U3C U28A U35C A37C G56C A57G G68U | ≤ 0.5
U3G A14U C30U C55A | ≤ 0.5
U3G C4A G9A G56A C61G | ≤ 0.5
U3C G44C C46A | 0.672
U3G C31U | 1
U3G C11U C46U C61G | ≤ 0.5
U3C C22U G48A | 0.955
U3C U28G A57C | ≤ 0.5
U3C C24U C29G C49U | 0.618
U3G C5U C30U A40U C49U | ≤ 0.5
U3G C4A G12A C29A C30G | 0.556
U3C C30U C55U G58A | ≤ 0.5
U3C C5U G68A | ≤ 0.5
U3C G10A G23A C62G G67A | ≤ 0.5
U3C G58A C61U A70G | 0.777
U3G A14C C24G C60U U64A | ≤ 0.5
U3C G18C C31G C61A | 0.535
U3C C62U A69C | 0.756
U3G C4U U35A G58A | ≤ 0.5
U3G A15G A21U G48A | ≤ 0.5
U3C G18C C31G C34G | ≤ 0.5
U3G A15U C46G C61A | ≤ 0.5

Variant | yeast fitness
U3C G6C G38C C46A | ≤ 0.5
U3C C27A C62U | 0.526
U3C C31G U32C G38C C46G G48C | ≤ 0.5
U3C C11A A15C C24A C27A G41C | ≤ 0.5
U3G A45G A57G | 0.717
U3G A14G C62G A69G | ≤ 0.5
U3C G63C | 0.747
U3C G63A | 0.909
U3G | 0.978
U3C C27U C31U | 0.787
U3C C22G C27G C31G C61G A69U | 0.615
U3C U16C C49G | ≤ 0.5
U3C U19G C61U | ≤ 0.5
U3G A15U C61A | ≤ 0.5
U3C C11U U13C C24A A43C G50C C60G | ≤ 0.5
U3C G39A A57U C62G | ≤ 0.5
U3G C5G A20C A43C | 0.557
U3G C60A C66U | ≤ 0.5
U3C G6A U54C C61G | ≤ 0.5
U3G A14G C62A | 0.603
U3G A21C G51A | 0.605
U3C G10C C55G | ≤ 0.5
U3C C22U G23A | ≤ 0.5
U3G C30G A40C C46U C49U G68C | ≤ 0.5

Variant | yeast fitness
U3C C31U G58C | 0.712
U3G C24U U28C | 0.599
U3C C31U C49G | 0.755
U3C U13C G17A C24U G52A | ≤ 0.5
U3C C30A U35C G39A A42C A43G C46U A65C | ≤ 0.5
U3C C11A C24U A42G | 0.638
U3C G38A G48A | 0.595
U3C C34G C49A G50A | ≤ 0.5
U3G C22U A57G C60A | ≤ 0.5
U3C C24U A40G C46A | 0.702
U3C U8C C27G C33A | ≤ 0.5
U3G C27A | 0.633
U3C C34A G44A G52A C55U | 0.562
U3C G52A G68A | ≤ 0.5
U3G A20G C49U | ≤ 0.5
U3G C33U | 0.691
U3C U54C G67C | ≤ 0.5
U3C G58A G68C | 0.59
U3C G12A A21G C46G G50A | ≤ 0.5
U3G C4A | 0.949
U3C C22A U47A A70G | ≤ 0.5
U3C U53A | 0.664
U3C G38C | 0.813
U3C G38A | 1.05

Variant | yeast fitness
U3C C24G G44A | ≤ 0.5
U3C G51C A57G | ≤ 0.5
U3C G48C C55A | 0.541
U3G A14G C30U G48C G68C | ≤ 0.5
U3G C11U U19C A20U A42C C49U G56C | ≤ 0.5
U3C C11U C29U G67A A70U | ≤ 0.5
U3G C34G C62U | ≤ 0.5
U3C U7C G41A A42C G50C A70G | ≤ 0.5
U3G C5U G51A | ≤ 0.5
U3C C11U | 1.06
U3C C27U A42G G67A | ≤ 0.5
U3C G12A A45U C66G | 0.685
U3G C5G U19C C66U | 0.57
U3C G9A A57C | 0.584
U3C U7C U8A A15U G50A U53A | ≤ 0.5
U3C C29G C30G C49A G56C C61U | 0.789
U3C C29U C33A A40C | ≤ 0.5
U3C G10C C34U | 0.586
U3G A43G | 0.936
U3C C30G A42C | ≤ 0.5
U3C U59C | 0.961
U3G C5U A65U | 0.651
U3C C46G A69C | 0.625
